In brackets after ≈: the same amount, converted by molar mass. Blank lines part the entries; values can stand above or below the compound they belong to.
Key:
[1] = target: T1, Sodium channel protein type 9 subunit alpha (Homo sapiens, UniProt Q15858); assay: Antagonist activity at 20% inactivated human sodium channel Nav1.7 expressed in human HEK293 cells by patch-clamp electrophysiological assay; format: functional, cell-based
Outline: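 Automated PatchXpress electrophysiology on hNav1.7 channels with an average 20% contribution from inactivated channels. Dose-response curves built from single-concentration tests on many cells. IC50 is the average of at least two determinations.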

[2] = target: T1, Sodium channel protein type 9 subunit alpha; assay: Antagonist activity at 20% inactivated human sodium channel Nav1.7 expressed in human HEK293 cells by manual patch-clamp electrophysiological assay; format: functional, cell-based
Outline: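 Manual electrophysiology on hNav1.7; holding voltage set, and adjusted as needed during the experiment, to give steady 20% inactivation. […] Values are the average of at least two determinations.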

[3] = test system: Hepatocyte; assay: Drug metabolism in rat hepatocytes assessed as glucuronide adduct formation at 18.7 mins; format: ADME, cell-based; conditions: 0.311667 h
[4] = Solubility of the compound in simulated intestinal fluid; format: physicochemical
[5] = test system: MDR1 (P-gp); assay: Apparent permeability across pig LLC-PK1 cells over expressing human MDR1 at 5 uM in presence 0.1 % BSA; format: ADME, cell-based, Sus scrofa
Outline: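 MDR1-LLC-PK1 pig kidney cells expressing human MDR1. Compound tested at 5 µM with 0.1% BSA. Permeability is the average of the apical-to-basolateral and basolateral-to-apical apparent permeability values.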

[6] = Clearance in Sprague-Dawley rat at 0.5 mg/kg, iv; format: ADME, organism-based; set-up: dose 0.5 mg/kg, route intravenous; conditions: in vivo
[7] = Volume of distribution at steady state in Sprague-Dawley rat at 0.5 mg/kg, iv; format: ADME, organism-based; set-up: dose 0.5 mg/kg, route intravenous; conditions: in vivo, read-out: Vdss
[8] = target: Sodium channel protein type 5 subunit alpha (Homo sapiens, UniProt Q14524); assay: Antagonist activity at partially inactivated human sodium channel Nav1.5 expressed in human HEK293 cells by patch-clamp electrophysiological assay; format: functional, cell-based
Sequence of Sodium channel protein type 5 subunit alpha (Q14524 whole entry): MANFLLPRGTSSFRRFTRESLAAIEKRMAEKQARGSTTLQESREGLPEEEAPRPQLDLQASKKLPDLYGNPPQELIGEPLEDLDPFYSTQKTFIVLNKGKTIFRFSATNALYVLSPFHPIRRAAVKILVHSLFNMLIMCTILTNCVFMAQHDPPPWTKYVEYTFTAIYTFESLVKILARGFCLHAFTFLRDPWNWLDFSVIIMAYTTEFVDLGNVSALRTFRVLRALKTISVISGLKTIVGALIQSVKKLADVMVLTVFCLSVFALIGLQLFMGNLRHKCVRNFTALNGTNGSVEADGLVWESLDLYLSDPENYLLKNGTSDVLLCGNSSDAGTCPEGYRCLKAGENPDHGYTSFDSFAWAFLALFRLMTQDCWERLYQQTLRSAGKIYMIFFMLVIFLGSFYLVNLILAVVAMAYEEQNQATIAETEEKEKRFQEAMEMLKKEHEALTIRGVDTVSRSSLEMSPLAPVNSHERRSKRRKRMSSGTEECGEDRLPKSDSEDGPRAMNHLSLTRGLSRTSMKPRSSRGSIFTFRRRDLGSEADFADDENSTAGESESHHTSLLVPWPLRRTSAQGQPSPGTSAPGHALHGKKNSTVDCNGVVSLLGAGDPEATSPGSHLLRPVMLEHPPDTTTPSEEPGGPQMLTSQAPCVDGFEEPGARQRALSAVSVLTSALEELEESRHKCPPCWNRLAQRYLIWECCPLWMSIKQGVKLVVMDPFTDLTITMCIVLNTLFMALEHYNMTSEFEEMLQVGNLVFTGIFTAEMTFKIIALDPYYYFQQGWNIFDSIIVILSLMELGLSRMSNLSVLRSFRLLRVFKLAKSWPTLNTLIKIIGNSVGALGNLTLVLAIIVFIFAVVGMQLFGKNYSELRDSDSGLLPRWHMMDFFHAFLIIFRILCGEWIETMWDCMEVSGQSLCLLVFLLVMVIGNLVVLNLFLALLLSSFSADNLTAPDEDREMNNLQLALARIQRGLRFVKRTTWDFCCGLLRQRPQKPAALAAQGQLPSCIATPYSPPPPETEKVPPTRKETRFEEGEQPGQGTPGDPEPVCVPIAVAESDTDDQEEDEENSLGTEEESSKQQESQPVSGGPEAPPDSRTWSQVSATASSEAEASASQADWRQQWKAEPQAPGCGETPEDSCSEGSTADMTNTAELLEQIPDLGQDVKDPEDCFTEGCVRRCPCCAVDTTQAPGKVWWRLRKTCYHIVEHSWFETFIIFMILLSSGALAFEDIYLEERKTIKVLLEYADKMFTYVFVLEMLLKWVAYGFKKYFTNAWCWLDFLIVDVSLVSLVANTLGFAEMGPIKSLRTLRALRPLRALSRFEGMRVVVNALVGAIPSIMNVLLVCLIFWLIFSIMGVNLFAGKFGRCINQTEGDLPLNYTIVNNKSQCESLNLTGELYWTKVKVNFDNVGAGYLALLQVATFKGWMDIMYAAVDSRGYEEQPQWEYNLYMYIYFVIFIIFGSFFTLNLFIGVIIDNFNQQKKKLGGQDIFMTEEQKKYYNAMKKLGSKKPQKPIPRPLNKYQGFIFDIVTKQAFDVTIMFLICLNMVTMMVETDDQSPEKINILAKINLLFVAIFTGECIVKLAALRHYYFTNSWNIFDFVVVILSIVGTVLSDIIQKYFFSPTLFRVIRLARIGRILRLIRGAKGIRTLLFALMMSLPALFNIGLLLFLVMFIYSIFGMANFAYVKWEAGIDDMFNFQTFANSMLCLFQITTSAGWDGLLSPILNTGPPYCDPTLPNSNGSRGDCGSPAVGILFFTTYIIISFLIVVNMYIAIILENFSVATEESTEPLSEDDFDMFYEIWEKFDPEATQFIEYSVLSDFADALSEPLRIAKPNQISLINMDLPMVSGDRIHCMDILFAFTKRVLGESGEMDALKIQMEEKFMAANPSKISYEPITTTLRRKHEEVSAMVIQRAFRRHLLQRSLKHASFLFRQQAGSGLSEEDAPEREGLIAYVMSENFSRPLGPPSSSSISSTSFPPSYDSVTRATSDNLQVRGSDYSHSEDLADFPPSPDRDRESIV

[9] = Solubility of the compound in 0.01 N HCl; format: physicochemical
[10] = Solubility of the compound in phosphate buffer saline; format: physicochemical; conditions: phosphate buffered saline
[11] = Half life in Sprague-Dawley rat at 0.5 mg/kg, iv; format: ADME, organism-based; set-up: dose 0.5 mg/kg, route intravenous; conditions: in vivo
[12] = target: T1, Sodium channel protein type 9 subunit alpha; assay: Antagonist activity at non-inactivated human sodium channel Nav1.7 expressed in human HEK293 cells by manual patch-clamp electrophysiological assay; format: functional, cell-based
Outline: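 Manual electrophysiology on fully noninactivated hNav1.7 with holding voltage set to -140 mV. […] Values are the average of at least two determinations.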

[13] = target: Voltage-gated inwardly rectifying potassium channel KCNH2 (Homo sapiens, UniProt Q12809); assay: Displacement of dofetilide from human ERG
Sequence of Voltage-gated inwardly rectifying potassium channel KCNH2 (Q12809 whole entry): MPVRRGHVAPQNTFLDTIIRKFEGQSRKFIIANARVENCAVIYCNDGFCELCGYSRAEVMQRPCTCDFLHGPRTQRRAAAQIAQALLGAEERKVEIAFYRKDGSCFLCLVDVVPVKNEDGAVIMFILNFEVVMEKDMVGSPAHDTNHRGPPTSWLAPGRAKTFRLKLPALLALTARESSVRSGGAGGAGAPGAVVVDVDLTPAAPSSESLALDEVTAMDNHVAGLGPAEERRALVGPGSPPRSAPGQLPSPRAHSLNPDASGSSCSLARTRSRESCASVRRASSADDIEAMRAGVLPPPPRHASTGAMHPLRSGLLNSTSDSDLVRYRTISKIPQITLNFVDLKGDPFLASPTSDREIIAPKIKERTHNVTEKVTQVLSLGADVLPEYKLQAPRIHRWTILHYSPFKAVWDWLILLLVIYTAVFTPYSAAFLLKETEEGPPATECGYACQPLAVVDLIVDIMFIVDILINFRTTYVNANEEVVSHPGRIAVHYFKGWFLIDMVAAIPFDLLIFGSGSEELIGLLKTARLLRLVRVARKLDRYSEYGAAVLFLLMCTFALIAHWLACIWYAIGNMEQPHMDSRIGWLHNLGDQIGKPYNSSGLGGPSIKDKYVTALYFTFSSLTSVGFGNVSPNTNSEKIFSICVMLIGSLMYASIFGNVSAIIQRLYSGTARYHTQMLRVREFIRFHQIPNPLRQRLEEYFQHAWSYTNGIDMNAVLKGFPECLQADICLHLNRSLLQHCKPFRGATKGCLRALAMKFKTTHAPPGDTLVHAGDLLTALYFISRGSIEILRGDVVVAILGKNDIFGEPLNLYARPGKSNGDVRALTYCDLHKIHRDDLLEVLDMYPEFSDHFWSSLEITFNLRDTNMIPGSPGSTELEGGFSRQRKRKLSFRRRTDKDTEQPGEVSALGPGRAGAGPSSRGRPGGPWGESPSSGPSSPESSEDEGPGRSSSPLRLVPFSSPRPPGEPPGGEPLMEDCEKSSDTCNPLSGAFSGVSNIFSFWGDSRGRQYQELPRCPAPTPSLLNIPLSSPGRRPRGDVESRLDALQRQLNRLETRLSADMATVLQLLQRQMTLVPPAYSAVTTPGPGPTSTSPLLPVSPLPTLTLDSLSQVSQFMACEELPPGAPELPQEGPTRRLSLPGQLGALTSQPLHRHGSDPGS

[14] = test system: LLC-PK1; assay: Efflux ratio of permeability from […] side in pig LLC-PK1 cells over expressing human MDR1; format: ADME, cell-based, Sus scrofa
Outline: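 Pig kidney LLC-PK1 cells expressing human MDR1. Compound tested in the presence of 0.1% BSA. Apparent permeability was measured in both the apical-to-basolateral and basolateral-to-apical directions.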

[15] = test system: Liver microsomes; assay: Metabolic stability in human liver microsomes after 15 mins; format: ADME, Microsome; conditions: 0.25 h
[16] = test system: Liver microsomes; assay: Metabolic stability in rat liver microsomes after 15 mins; format: ADME, Microsome; conditions: 0.25 h
[17] = organism: Rattus norvegicus; assay: Toxicity in rat assessed as reduction in total basic movement by open field test; format: organism-based; set-up: scale not given: the % may be the effect or the level left; conditions: in vivo
[18] = organism: Rattus norvegicus; assay: Toxicity in rat assessed as complete reduction in rearing behavior by open field test; format: organism-based; set-up: scale not given: the % may be the effect or the level left; conditions: in vivo
[19] = Ratio of drug level in brain to plasma in ip dosed rat; format: ADME, organism-based; conditions: brain and plasma, read-out: BPR

T1 sequence (Q15858 whole entry): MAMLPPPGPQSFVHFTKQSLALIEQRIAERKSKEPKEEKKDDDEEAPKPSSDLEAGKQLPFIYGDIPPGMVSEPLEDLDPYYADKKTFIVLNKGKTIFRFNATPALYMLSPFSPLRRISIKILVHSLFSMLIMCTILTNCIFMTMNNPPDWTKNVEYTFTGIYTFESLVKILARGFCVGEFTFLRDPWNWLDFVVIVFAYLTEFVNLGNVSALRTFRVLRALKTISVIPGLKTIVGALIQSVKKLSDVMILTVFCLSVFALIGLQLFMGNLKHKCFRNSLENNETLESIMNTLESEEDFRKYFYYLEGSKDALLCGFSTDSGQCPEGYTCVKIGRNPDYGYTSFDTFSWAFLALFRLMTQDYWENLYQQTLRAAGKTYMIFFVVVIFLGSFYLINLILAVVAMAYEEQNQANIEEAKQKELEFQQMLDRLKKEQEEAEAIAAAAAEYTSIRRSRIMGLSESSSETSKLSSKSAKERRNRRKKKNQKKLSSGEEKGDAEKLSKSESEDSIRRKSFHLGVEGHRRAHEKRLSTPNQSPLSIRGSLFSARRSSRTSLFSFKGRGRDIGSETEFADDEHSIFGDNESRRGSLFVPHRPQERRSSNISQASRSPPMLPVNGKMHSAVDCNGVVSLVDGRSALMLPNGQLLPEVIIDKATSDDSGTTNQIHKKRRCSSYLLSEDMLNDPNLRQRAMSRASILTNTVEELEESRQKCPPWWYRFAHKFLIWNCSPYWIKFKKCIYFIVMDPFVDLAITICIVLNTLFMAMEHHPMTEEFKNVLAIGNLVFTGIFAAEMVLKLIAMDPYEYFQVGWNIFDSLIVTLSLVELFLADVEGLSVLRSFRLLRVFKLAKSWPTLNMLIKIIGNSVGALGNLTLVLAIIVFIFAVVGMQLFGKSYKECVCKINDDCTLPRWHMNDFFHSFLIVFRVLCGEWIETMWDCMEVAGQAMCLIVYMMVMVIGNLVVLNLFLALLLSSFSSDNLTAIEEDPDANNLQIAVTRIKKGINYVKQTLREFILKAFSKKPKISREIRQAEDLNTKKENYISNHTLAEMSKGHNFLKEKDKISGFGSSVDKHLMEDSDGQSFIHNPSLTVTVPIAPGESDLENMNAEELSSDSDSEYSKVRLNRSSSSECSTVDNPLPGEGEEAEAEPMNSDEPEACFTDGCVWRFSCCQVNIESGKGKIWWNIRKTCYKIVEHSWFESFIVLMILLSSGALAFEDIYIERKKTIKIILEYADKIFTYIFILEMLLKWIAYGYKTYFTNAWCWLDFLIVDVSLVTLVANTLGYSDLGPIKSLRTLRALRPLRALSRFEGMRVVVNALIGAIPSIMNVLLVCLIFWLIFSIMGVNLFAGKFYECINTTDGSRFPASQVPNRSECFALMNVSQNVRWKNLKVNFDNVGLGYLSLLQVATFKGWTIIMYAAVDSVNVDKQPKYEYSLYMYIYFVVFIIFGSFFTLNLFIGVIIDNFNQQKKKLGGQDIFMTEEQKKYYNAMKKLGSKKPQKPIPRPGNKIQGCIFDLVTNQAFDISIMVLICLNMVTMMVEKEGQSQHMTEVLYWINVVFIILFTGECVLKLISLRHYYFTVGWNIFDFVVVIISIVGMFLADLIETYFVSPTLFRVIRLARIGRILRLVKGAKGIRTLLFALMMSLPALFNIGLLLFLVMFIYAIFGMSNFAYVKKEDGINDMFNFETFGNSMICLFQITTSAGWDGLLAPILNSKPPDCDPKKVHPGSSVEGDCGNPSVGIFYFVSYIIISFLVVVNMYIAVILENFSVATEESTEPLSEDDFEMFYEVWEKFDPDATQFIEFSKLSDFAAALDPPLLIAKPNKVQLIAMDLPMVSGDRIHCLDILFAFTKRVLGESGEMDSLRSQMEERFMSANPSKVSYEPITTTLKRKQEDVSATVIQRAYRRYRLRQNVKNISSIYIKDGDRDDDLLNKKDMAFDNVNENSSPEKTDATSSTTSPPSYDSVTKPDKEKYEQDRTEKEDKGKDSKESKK

IC50 [1]: 0.68 µM | IC50 [2]: 0.34 µM | Drug metabolism [3]: Active | solubility [4]: 67 µg/mL (≈ 232 µM) | Papp at 5 µM [5]: 270 nm/s | clearance [6]: 5.1 L/h/kg | Vd [7]: 7.9 L/kg | solubility [9]: 4 µg/mL (≈ 13.8 µM) | solubility [10]: 5 µg/mL (≈ 17.3 µM) | half-life [11]: 2.7 h | IC50 [12]: 2.2 µM
SMILES: CC(C)(C)c1ccc(CSc2nc(N)cc(O)n2)cc1
IC50 [8]: 0.3 µM

IC50 [1]: 4.7 µM
SMILES: Nc1cc(=O)[nH]c(SCc2ccc(Cl)cc2)n1

IC50 [1]: 0.94 µM | IC50 [2]: 0.4 µM | solubility [4]: 14 µg/mL (≈ 58 µM) | Papp at 5 µM [5]: 210 nm/s | clearance [6]: 6.5 L/h/kg | Vd [7]: 1.3 L/kg | solubility [9]: 3 µg/mL (≈ 12.4 µM) | Ratio [14]: 1.1 | solubility [10]: 2 µg/mL (≈ 8.29 µM) | half-life [11]: 0.25 h | IC50 [12]: 1.4 µM
SMILES: CCCCCCCSc1nc(N)cc(=O)[nH]1
Ki [13]: > 15 µM | IC50 [8]: 1.2 µM

IC50 [1]: > 30 µM
SMILES: N#Cc1ccc(CSc2nc(N)cc(O)n2)cc1

Stability [15]: Unstable | IC50 [1]: 2.5 µM | Stability [16]: Unstable
SMILES: CC(C)(C)c1ccc(CSc2nc(NC(=O)C3CC3)cc(=O)[nH]2)cc1

IC50 [1]: > 30 µM
SMILES: CC(C)CSc1nc(N)cc(=O)[nH]1

IC50 [1]: 2.2 µM
SMILES: Nc1cc(=O)[nH]c(SCc2ccc(OC(F)(F)F)cc2)n1

IC50 [1]: > 30 µM
SMILES: CS(=O)(=O)c1ccc(CSc2nc(N)cc(=O)[nH]2)cc1

IC50 [1]: > 30 µM
SMILES: CC(C)(C)c1ccc(CSc2nccc(=O)[nH]2)cc1

IC50 [1]: > 30 µM
SMILES: CC(C)(C)c1ccc(CSc2nc(O)cc(=O)[nH]2)cc1

Stability [15]: Unstable | IC50 [1]: 1.2 µM | Stability [16]: Unstable
SMILES: CC(=O)Nc1cc(=O)[nH]c(SCc2ccc(C(C)(C)C)cc2)n1

IC50 [1]: 7.8 µM
SMILES: CC(C)(C)OC(=O)Nc1cc(=O)[nH]c(SCc2ccc(C(C)(C)C)cc2)n1

IC50 [1]: > 30 µM
SMILES: CC(C)(C)c1ccc(CSc2nc(NS(C)(=O)=O)cc(=O)[nH]2)cc1

IC50 [1]: 4.3 µM
SMILES: CC(C)(C)c1ccc(CSc2nc(N)c(Cl)c(=O)[nH]2)cc1

IC50 [1]: > 30 µM
SMILES: CC(C)(C)c1ccc(CSc2nc(N)c(N)c(=O)[nH]2)cc1

IC50 [1]: > 30 µM
SMILES: CC(C)(C)c1ccc(CSc2nc3[nH]cnc3c(=O)[nH]2)cc1

IC50 [1]: 0.42 µM | IC50 [2]: 0.08 µM | solubility [4]: 14 µg/mL (≈ 46.1 µM) | Papp at 5 µM [5]: 160 nm/s | clearance [6]: 1.1 L/h/kg | Vd [7]: 2.6 L/kg | Kp [19]: 3.3 | solubility [9]: 1 µg/mL (≈ 3.3 µM) | Ratio [14]: 1 | solubility [10]: 10 µg/mL (≈ 33 µM) | half-life [11]: 3.9 h | IC50 [12]: 0.5 µM
SMILES: Cn1c(SCc2ccc(C(C)(C)C)cc2)nc(N)cc1=O
Ki [13]: > 15 µM | Activity [17]: 81% | Activity [18]: 98% | IC50 [8]: 0.2 µM

IC50 [1]: > 30 µM
SMILES: COc1cc(N)nc(SCc2ccc(C(C)(C)C)cc2)n1

IC50 [1]: > 30 µM
SMILES: Cn1c(N)cc(=O)nc1SCc1ccc(C(C)(C)C)cc1

Source: ChEMBL document CHEMBL1938353, “Discovery and optimization of aminopyrimidinones as potent and state-dependent Nav1.7 antagonists” (Bioorg Med Chem Lett, 2012)
